Data published in paper PMC9299459 (Clinical Pharmacology in Drug Development, 2021).
Entries after “also recorded” stand apart in the source; their conditions may differ. Like-named read-outs stand apart in the source and are kept apart here.

Tests used:
[1] = format: in vivo, human; details: for AUC(0-inf): AUCinf; for AUC(0-t): AUClast
[2] = Safety and tolerability; format: in vivo, human; details: healthy participants
Method in brief: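 Open-label, randomized, 2-period, 2-sequence crossover in healthy men and women of non-childbearing potential, aged 18–55 years. Arms were a single oral 250 mg dose of test compound after overnight fast, or the same dose on day 5 of proton pump inhibitor 40 mg daily for 5 days. Dosing was supervised, in the morning with 240 mL water. All participants dosed at least once were included. AEs, ECGs, vital signs and safety labs were reviewed throughout.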

[3] = aqueous solution, cited from earlier work
[4] = repeated administration; cited from earlier work
[5] = healthy participants, plasma, single oral crizotinib 250 mg on day 5 of esomeprazole 40 mg/day (n = 15)
[6] = healthy participants, single oral crizotinib 250 mg on day 5 of esomeprazole 40 mg/day (n = 15)
[7] = human, plasma, oral, 250 mg, Adjusted Geometric Mean, Reference, Reference: single 250-mg crizotinib dose after overnight fasting
[8] = human, plasma, oral, Adjusted Geometric Mean, Test, Test: esomeprazole 40 mg per day for 5 days and single 250-mg crizotinib dose after overnight fasting on day 5
[9] = human, plasma, po, 250 mg, Arithmetic Mean ± SD, healthy participants, plasma, single oral crizotinib 250 mg on day 5 of esomeprazole 40 mg/day (n = 15)
[10] = human, plasma, po, 250 mg, Geometric Mean (%CV), healthy participants, plasma, single oral crizotinib 250 mg on day 5 of esomeprazole 40 mg/day (n = 15)
[11] = N = 15 per treatment, MedDRA preferred term
[12] = Reference: single 250-mg crizotinib dose after overnight fasting
[13] = Test: esomeprazole 40 mg per day for 5 days and single 250-mg crizotinib dose after overnight fasting on day 5
[14] = molar ratio PF-06260182/crizotinib, single oral crizotinib 250 mg alone (n = 15)

C[C@@H](Oc1cc(-c2cnn(C3CCNCC3)c2)cnc1N)c1c(Cl)ccc(F)c1Cl [Crizotinib]
Effect of esomeprazole coadministration on peak exposure (Cmax) ([1]; esomeprazole 40 mg once daily x 5 days, single crizotinib 250 mg): did not affect; also recorded: no effect
tmax, median (range) [1, 5]: 5.00 (3.00‐6.00) h
CL/F (apparent clearance after oral dose), Arithmetic Mean ± SD [1, 6]: 124.8 ± 40.9 L/h
CL/F (apparent clearance after oral dose), Geometric Mean (%CV) [1, 6]: 117.8 (33) L/h
AUC(0-inf) [1, 7]: 2370 ng·h/mL
AUC(0-t) [1, 7]: 2240 ng·h/mL
Cmax [1, 7]: 115 ng/mL
AUC(0-inf) [1, 8]: 2120 ng·h/mL
AUC(0-t) [1, 8]: 2010 ng·h/mL
Cmax [1, 8]: 117 ng/mL
Tmax ([1]; human, plasma, po, 250 mg): 5 h
half-life ([1]; human, plasma, po, 250 mg): 35.8 ± 4.4 h
AUC(0-inf) [1, 9]: 2260 ± 891 ng·h/mL
AUC(0-inf) [1, 10]: 2120 ng·h/mL
AUC(0-t) [1, 9]: 2170 ± 876 ng·h/mL
AUC(0-t) [1, 10]: 2020 ng·h/mL
Cmax [1, 9]: 119 ± 32.9 ng/mL
Cmax [1, 10]: 115 ng/mL
half-life ([1]; human, plasma, po, 250 mg, t1/2 (terminal elimination half-life), Arithmetic Mean ± SD, healthy participants, plasma, single oral crizotinib 250 mg after overnight fast, alone (n = 15)): 33.2 ± 7 h
Median time to Cmax ([1]; with or without esomeprazole, single crizotinib 250 mg): 5 h
gastrointestinal disorders (system organ class), all causality [2]: 11 participants
nervous system disorders (system organ class), all causality [2]: 4 participants
treatment-related gastrointestinal disorders (system organ class) [2]: 11 participants
Discontinuations due to AEs, all causality ([2]; N = 15 per treatment): 0
Dose reductions or temporary discontinuation due to AEs ([2]; N = 15 per treatment): 0
Participants with AEs, all causality ([2]; N = 15 per treatment): 12 (12)
Participants with AEs, treatment-related ([2]; N = 15 per treatment): 12 (12)
Participants with serious AEs ([2]; N = 15 per treatment): 0
Participants with severe AEs ([2]; N = 15 per treatment): 0
Abdominal pain upper, all causality [2, 11]: 0
Abdominal pain, all causality [2, 11]: 3 (3)
Abdominal pain, treatment-related [2, 11]: 3 (3)
Abnormal gastrointestinal sounds, all causality [2, 11]: 1 (1)
Abnormal gastrointestinal sounds, treatment-related [2, 11]: 1 (1)
Diarrhea, all causality [2, 11]: 11 (11)
Diarrhea, treatment-related [2, 11]: 11 (11)
Dizziness, all causality [2, 11]: 2 (2)
Dizziness, treatment-related [2, 11]: 2 (2)
Fatigue, all causality [2, 11]: 2 (2)
Fatigue, treatment-related [2, 11]: 2 (2)
Headache, all causality [2, 11]: 2 (2)
Headache, treatment-related [2, 11]: 2 (2)
Nausea, all causality [2, 11]: 2 (2)
Nausea, treatment-related [2, 11]: 2 (2)
Number of AEs, all causality ([2]; treatment-emergent): 28
Number of AEs, treatment-related ([2]; treatment-emergent): 24
Number of AEs, treatment-related ([2]; treatment-emergent, listed as crizotinib): Twenty‐four
Overall safety and tolerability ([2]; single 250-mg dose): generally safe and well tolerated
solubility ([3]; pH 1.6): > 10000 µg/mL
solubility ([3]; pH 8.2): < 100 µg/mL
time to steady state [4]: 15 days

CC(Oc1cc(-c2cnn(C3CCNC(=O)C3)c2)cnc1N)c1c(Cl)ccc(F)c1Cl (stereo not shown) [PF‐06260182]
AUCinf, Adjusted Geometric Mean, Reference [1, 12]: 446.0 ng·h/mL
AUClast, Adjusted Geometric Mean, Reference [1, 12]: 436.9 ng·h/mL
Cmax, Adjusted Geometric Mean, Reference [1, 12]: 34.8 ng/mL
AUCinf, Adjusted Geometric Mean, Test [1, 13]: 367.8 ng·h/mL
AUClast, Adjusted Geometric Mean, Test [1, 13]: 359.8 ng·h/mL
Cmax, Adjusted Geometric Mean, Test [1, 13]: 26.9 ng/mL
apparent t1/2, mean value ([1]; both treatments (crizotinib alone and with esomeprazole)): ≈ 20 hours
AUCinf, Arithmetic Mean ± SD [1, 5]: 383 ± 127 ng·h/mL
AUCinf, Geometric Mean (%CV) [1, 5]: 364 (33) ng • h/mL
AUClast, Arithmetic Mean ± SD [1, 5]: 376 ± 126 ng·h/mL
AUClast, Geometric Mean (%CV) [1, 5]: 357 (34) ng • h/mL
Cmax, Arithmetic Mean ± SD [1, 5]: 27.7 ± 6.8 ng/mL
Cmax, Geometric Mean (%CV) [1, 5]: 26.8 (25) ng/mL
t1/2 (terminal elimination half-life), Arithmetic Mean ± SD [1, 5]: 19.5 ± 5.9 h
tmax, median (range) [1, 5]: 6.00 (5.00‐8.05) h
MRAUCinf (metabolite to parent ratio of AUCinf), Geometric Mean (%CV) ([1]; molar ratio PF-06260182/crizotinib, single oral crizotinib 250 mg alone (n = 14)): 0.18 (16)
MRAUClast (metabolite to parent ratio of AUClast), Geometric Mean (%CV) [1, 14]: 0.19 (18)
MRCmax (metabolite to parent ratio of Cmax), Geometric Mean (%CV) [1, 14]: 0.29 (26)

COc1ccc2nc([S@@+]([O-])Cc3ncc(C)c(OC)c3C)[nH]c2c1 [esomeprazole, Esomeprazole]
gastrointestinal disorders (system organ class), all causality [2]: 3 participants
nervous system disorders (system organ class), all causality [2]: 2 participants
treatment-related gastrointestinal disorders (system organ class) [2]: 3 participants
Number of AEs, treatment-related ([2]; treatment-emergent): 7
